Test results as given in ChEMBL document CHEMBL1240321, “Cyclostreptin binds covalently to microtubule pores and lumenal taxoid binding sites” (Nat Chem Biol, 2007).
Activity calls are given as the source filed them. The rule behind the calls is not given here.

What was measured:
[1] = Displacement of [3H]paclitaxel from microtubule assessed as bound radioligand level at 20 uM treated before radioligand addition by competitive binding assay
A2780 [2] = experiment: Induction of mitotic cell cycle arrest in human A2780 cells assessed as accumulation of cells at G1/G0 phase at 100 nM after 24 hrs by flow cytometry (Rvb= 60%); format: functional
A2780 [3] = experiment: Induction of mitotic cell cycle arrest in human A2780 cells assessed as accumulation of cells at SubG1 phase at 100 nM after 24 hrs by flow cytometry (Rvb= 2.5%); format: functional
[4] = Induction of mitotic cell cycle arrest in potoroo PtK2 cells assessed as accumulation at S phase at 100 nM after 24 hrs by flow cytometry (Rvb= 12%); format: functional, Potorous tridactylus
[5] = Induction of mitotic cell cycle arrest in potoroo PtK2 cells assessed as accumulation of cells at G1/G0 phase at 100 nM after 24 hrs by flow cytometry (Rvb= 60.8%); format: functional, Potorous tridactylus
[6] = Induction of mitotic cell cycle arrest in potoroo PtK2 cells assessed as accumulation of cells at SubG1 phase at 100 nM after 24 hrs by flow cytometry (Rvb= 0.9%); format: functional, Potorous tridactylus
[7] = Cytotoxicity against human A2780-1A9 cells; format: functional, cell-based
A2780 [8] = experiment: Cytotoxicity against human A2780 cells; format: functional, cell-based
[9] = Induction of mitotic cell cycle arrest in potoroo PtK2 cells assessed as accumulation of cells at G2+M phase at 2 uM treated for 7 hrs, washed followed by 48 hrs incubation by flow cytometry (Rvb= 22.3%); format: functional, Potorous tridactylus
[10] = Induction of mitotic cell cycle arrest in potoroo PtK2 cells assessed as accumulation at S phase at 5 uM treated for 7 hrs, washed followed by 48 hrs incubation by flow cytometry (Rvb= 10.7%); format: functional, Potorous tridactylus
[11] = Induction of mitotic cell cycle arrest in potoroo PtK2 cells assessed as accumulation of cells at G1/G0 phase at 2 uM treated for 7 hrs, washed followed by 48 hrs incubation by flow cytometry (Rvb= 65.8%); format: functional, Potorous tridactylus
[12] = Induction of mitotic cell cycle arrest in potoroo PtK2 cells assessed as accumulation of cells at SubG1 phase at 5 uM treated for 7 hrs, washed followed by 48 hrs incubation by flow cytometry (Rvb= 1.1%); format: functional, Potorous tridactylus
[13] = Induction of mitotic cell cycle arrest in potoroo PtK2 cells assessed as accumulation of cells at G2+M phase at 5 uM treated for 7 hrs, washed followed by 16 hrs incubation by flow cytometry (Rvb= 23%); format: functional, Potorous tridactylus
[14] = Induction of mitotic cell cycle arrest in potoroo PtK2 cells assessed as accumulation of cells at G1/G0 phase at 2 uM treated for 7 hrs, washed followed by 16 hrs incubation by flow cytometry (Rvb= 59%); format: functional, Potorous tridactylus
[15] = Induction of mitotic cell cycle arrest in potoroo PtK2 cells assessed as accumulation of cells at SubG1 phase at 5 uM treated for 7 hrs, washed followed by 16 hrs incubation by flow cytometry (Rvb= 2%); format: functional, Potorous tridactylus
[16] = Induction of mitotic cell cycle arrest in potoroo PtK2 cells assessed as accumulation at S phase at 5 uM after 7 hrs by flow cytometry (Rvb= 15.5%); format: functional, Potorous tridactylus
[17] = Induction of mitotic cell cycle arrest in potoroo PtK2 cells assessed as accumulation of cells at G1/G0 phase at 2 uM after 7 hrs by flow cytometry (Rvb= 15.5%); format: functional, Potorous tridactylus
[18] = Induction of mitotic cell cycle arrest in potoroo PtK2 cells assessed as accumulation of cells at G1/G0 phase at 5 uM after 7 hrs by flow cytometry (Rvb= 60%); format: functional, Potorous tridactylus
[19] = Induction of mitotic cell cycle arrest in potoroo PtK2 cells assessed as accumulation of cells at SubG1 phase at 5 uM after 7 hrs by flow cytometry (Rvb= 2.4%); format: functional, Potorous tridactylus
PtK2 [20] = experiment: Induction of microtubule bundle formation in potoroo PtK2 cells at 5 uM treated for 7 hrs followed by compound washout measured after 48 hrs by flow cytometry; format: cell-based; conditions: Potorous tridactylus
[21] = Induction of micronucleation in potoroo PtK2 cells at 2 uM treated for 7 hrs followed by compound washout measured after 16 hrs by flow cytometry; format: functional, Potorous tridactylus
[22] = Induction of micronucleation in potoroo PtK2 cells at 10 uM after 7 hrs by flow cytometry; format: functional, Potorous tridactylus
[23] = Induction of micronucleation in potoroo PtK2 cells at 2 uM after 7 hrs by flow cytometry; format: functional, Potorous tridactylus
PtK2 [24] = experiment: Induction of microtubule bundle formation in potoroo PtK2 cells at 2 uM after 7 hrs by flow cytometry; format: cell-based; conditions: Potorous tridactylus
[25] = Binding affinity to microtubule
[26] = Binding affinity to microtubule at 30 uM after 30 mins by HPLC-MS analysis
[27] = Induction of mitotic cell cycle arrest in human A2780AD cells assessed as accumulation of cells at G2+M phase at 100 nM after 24 hrs by flow cytometry (Rvb= 20.5%); format: functional, A2780 ADR
Tubulin (Homo sapiens) [28] = molecular target: T1, Tubulin (Homo sapiens) (UniProt P68371+Q9H4B7+P0DPH7+P68366+Q13509+Q71U36+P04350+Q3ZCM7+P07437+P68363+Q9BQE3+Q6PEY2+Q13885+Q9BVA1+Q9BUF5); experiment: Induction of covalent modification of tubulin at Thr220 and Asn228 in human A549 cells by HPLC analysis; format: cell-based
How it was run: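 A549 monolayers exposed 24 h to 1 µM ligand or 0.1% DMSO. Tubulin purified from homogenate supernatant by one-step DEAE ion exchange (0.4 M KCl load, 0.8 M KCl elution) to 90% purity. Tryptic or chymotryptic digests analysed by HPLC-MRM with Q3 at m/z 249.0. Adduct fraction estimated from the areas of modified and unmodified peptide peaks.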

[29] = Displacement of [3H]discodermolide from microtubule assessed as bound radioligand level at 20 uM treated before radioligand addition by competitive binding assay
[30] = Induction of mitotic cell cycle arrest in human A2780AD cells assessed as accumulation of cells at S phase at 100 nM after 24 hrs by flow cytometry (Rvb= 16.2%); format: functional, A2780 ADR
[31] = Induction of mitotic cell cycle arrest in human A2780AD cells assessed as accumulation of cells at SubG1 phase at 100 nM after 24 hrs by flow cytometry (Rvb= 4.1%); format: functional, A2780 ADR
A2780 [32] = experiment: Induction of mitotic cell cycle arrest in human A2780 cells assessed as accumulation of cells at G2+M phase at 100 nM after 24 hrs by flow cytometry (Rvb= 20%); format: functional
Tubulin (Homo sapiens) [33] = molecular target: T1, Tubulin (Homo sapiens); experiment: Binding affinity to tubulin in human A549 cells
PtK2 [34] = experiment: Induction of micronucleation in potoroo PtK2 cells at 10 uM after 7 hrs by flow cytometry; conditions: Potorous tridactylus
PtK2 [35] = experiment: Induction of micronucleation in potoroo PtK2 cells at 5 uM treated for 7 hrs followed by compound washout measured after 16 hrs by flow cytometry; conditions: Potorous tridactylus

Compound `CC1=C[C@H]2[C@@H](O)[C@H](C)[C@@H](O)[C@@H]2[C@H]2[C@@H]3C4=C5O[C@](C)(CC[C@@H](OC4=O)[C@H]5C)[C@@H]3C[C@@H]12` [CYCLOSTREPTIN] has an Activity [1] of 25%, an Activity (A2780 [2]) of 12.1% and an Activity (A2780 [3]) of 16.3%. For the same compound, the Activity [4] was 14.8%, the Activity [5] was 18.5% and the Activity [6] was 4.6%. The IC50 [7] was 44 nM, the IC50 (A2780 [8]) was 43.5 nM and the Activity [9] was 75%. The Activity [10] was 8.6%, the Activity [11] was 8.7% and the Activity [12] was 5.4%. For the same compound, the Activity [13] was 65.5%, the Activity [14] was 20.5% and the Activity [15] was 3.4%. The Activity [16] was 17.5%, the Activity [17] was 18% and the Activity [18] was 45.2%. The Activity [19] was 2.3%, the Activity (PtK2 [20]) was “Active” and the Activity [21] was 70%. The Activity [22] was 4%, the Activity [23] was 4% and the Activity (PtK2 [24]) was 4%. For the same compound, the Kd [25] was 49 nM, the Activity [26] was “Active” and the Activity [27] was 71%. The Activity (Tubulin (Homo sapiens) [28]) was “Active”, the Activity [29] was 19% and the Activity [30] was 6%. The Activity [31] was 16.4%, the Activity (A2780 [32]) was 61% and the Activity (Tubulin (Homo sapiens) [33]) was “Active”. The Activity (PtK2 [34]) was 4% and the Activity (PtK2 [35]) was 70%.
